The target of one test is T1, ADAM9 (Mus musculus, UniProt Q61072).
T1 sequence (Q61072 30-845): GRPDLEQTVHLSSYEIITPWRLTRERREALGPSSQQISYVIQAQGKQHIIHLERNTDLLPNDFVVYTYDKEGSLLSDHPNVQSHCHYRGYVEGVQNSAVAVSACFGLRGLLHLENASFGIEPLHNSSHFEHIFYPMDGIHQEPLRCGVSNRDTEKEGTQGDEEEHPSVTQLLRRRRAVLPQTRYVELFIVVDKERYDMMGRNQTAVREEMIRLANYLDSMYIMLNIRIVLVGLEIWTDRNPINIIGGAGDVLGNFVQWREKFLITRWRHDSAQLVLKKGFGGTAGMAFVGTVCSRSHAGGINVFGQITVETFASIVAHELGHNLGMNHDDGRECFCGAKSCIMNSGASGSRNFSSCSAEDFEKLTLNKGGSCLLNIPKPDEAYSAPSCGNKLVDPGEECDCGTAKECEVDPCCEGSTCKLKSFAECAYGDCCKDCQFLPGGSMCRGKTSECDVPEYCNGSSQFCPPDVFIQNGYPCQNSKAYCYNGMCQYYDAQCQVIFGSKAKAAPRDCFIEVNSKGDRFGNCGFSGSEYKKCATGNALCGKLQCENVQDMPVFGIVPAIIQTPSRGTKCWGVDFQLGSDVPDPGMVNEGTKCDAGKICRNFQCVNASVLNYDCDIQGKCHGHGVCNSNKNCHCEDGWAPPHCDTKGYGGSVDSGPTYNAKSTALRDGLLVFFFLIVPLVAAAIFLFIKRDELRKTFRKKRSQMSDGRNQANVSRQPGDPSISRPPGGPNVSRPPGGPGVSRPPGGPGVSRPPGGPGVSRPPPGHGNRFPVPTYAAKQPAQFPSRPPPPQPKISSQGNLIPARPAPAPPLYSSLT
It counts as cell-based. The settings on record: for stimulation of ADAM9-dependent shedding of EphB4-AP: 20 ng/ml PMA, 100 μM PV or 2.5 μM IO, 30 minutes; for dose dependence of inhibition of ADAM9-dependent release of EphB4-AP: titration.

Test [1] deals with EphB4-AP background shedding. The experiment in a line: Basal/background EphB4-AP shedding in cells expressing inactive ADAM9 E>A. It counts as cell-based, mouse. The settings on record: for effect on EphB4-AP shedding in the absence of active A9 (EA9 cells): 20 ng/ml PMA, 100 μM PV or 2.5 μM IO, 30 minutes. The gist of the method:
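Adam10/17-/- mEFs were co-transfected (Lipofectamine2000) with ADAM9 E>A plasmid (1.5 µg per 6-well well) and EphB4-AP (1 µg). After a 1 h OptiMEM wash, cells were held in fresh OptiMEM ± stimuli or inhibitor. Times were 30 min for stimuli (pervanadate freshly made from vanadate + H2O2) and 2 h for inhibitors. Readout was colorimetric AP in supernatant/(lysate+supernatant), as fold over untreated cells; mean ± SEM, ≥3 experiments, Dunnett's test.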

Test [2] has as its system recombinant soluble ADAM9. The settings on record: cited from earlier work; for inhibition of recombinantly expressed ADAM9: concentrations up to 200 nM; for Ki: read-out: Ki recombinant soluble ADAM9.
For test [3], the system named is ADAM10. The settings on record: cited from earlier work; for IC50: read-out: Potency (IC50/inhibition constant) ADAM10, cell-based.
Test [4] addresses T2, ADAM10 (Mus musculus, UniProt O35598).
T2 sequence (O35598 215-749): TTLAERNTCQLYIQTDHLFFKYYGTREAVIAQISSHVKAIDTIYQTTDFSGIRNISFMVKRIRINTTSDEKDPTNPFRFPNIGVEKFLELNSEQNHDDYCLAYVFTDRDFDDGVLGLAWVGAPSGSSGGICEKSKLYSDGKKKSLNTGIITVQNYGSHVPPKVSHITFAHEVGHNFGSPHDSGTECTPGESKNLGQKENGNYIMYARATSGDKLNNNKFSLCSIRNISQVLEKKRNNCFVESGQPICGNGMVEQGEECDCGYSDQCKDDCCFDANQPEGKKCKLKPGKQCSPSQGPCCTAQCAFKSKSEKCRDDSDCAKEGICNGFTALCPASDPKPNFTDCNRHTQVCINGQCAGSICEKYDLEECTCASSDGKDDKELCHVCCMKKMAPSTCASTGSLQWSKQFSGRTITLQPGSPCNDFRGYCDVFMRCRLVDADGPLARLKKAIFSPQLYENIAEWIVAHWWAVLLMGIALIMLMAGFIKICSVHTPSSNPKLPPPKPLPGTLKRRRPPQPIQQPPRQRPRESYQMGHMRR
The test is described as follows: ADAM10-dependent shedding of BTC-AP in wild type mEFs. The settings on record: WT mEFs, Supplementary Figure 2. It counts as cell-based. The gist of the method: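 Wild-type mEFs were transiently transfected with AP-tagged betacellulin using Lipofectamine2000. Cells were washed 1 h in OptiMEM, then given fresh OptiMEM with or without test compound for 30 min to 2 h. AP activity was measured colorimetrically in supernatant and lysate from three identical wells. Shedding = supernatant AP / (lysate + supernatant AP).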

A further test relates to ADAM17. The settings on record: 1 μM; cited from earlier work.
The subject of the next test is ADAM12. The settings on record: read-out: Potency (IC50/inhibition constant) ADAM12, cell-based; cited from earlier work.
In the next test the test system is ADAM15. The settings on record: read-out: Potency (IC50/inhibition constant) ADAM15, cell-based; cited from earlier work.

“Also recorded” adds a separate entry of the source. Read-outs that look alike come from different tables or passages of the source.

As for `CCCCCCCCCCCCCC(=O)O[C@@H]1[C@@H](C)[C@@]2(O)[C@@H](C=C(CO)C[C@]3(O)C(=O)C(C)=C[C@@H]23)[C@@H]2C(C)(C)[C@]12OC(C)=O` [PMA, phorbol-12 myristate 13-acetate], the “stimulation of ADAM9-dependent shedding of EphB4-AP” value at ADAM9 (Adam10/17−/− mEFs) was “did not enhance”. Besides, in test [1], the “effect on EphB4-AP shedding in the absence of active A9 (EA9 cells)” value is reported as “had no effect”.
On to “TIMP-1: tissue inhibitor of metalloproteinases 1”, for which the “inhibition of recombinantly expressed ADAM9” value in test [2] is “not inhibited”. Besides, the “effect on ADAM9-dependent increase in EphB4-AP shedding” value in the test with ADAM9 (concentrations up to 20 nM, Adam10/17−/− mEFs, 2 hours) is recorded as “not significantly affected; also recorded: did not affect”. For the same molecule, the “effect on EphB4 background shedding in EA9 expressing cells” value in test [1] (up to 20 nM, Adam10/17−/− mEFs, 2 hours) is recorded as “no significant effect”. Moreover, the IC50 with ADAM10 [3] is below 1 nM.
`CNC(=O)[C@@H](NC(=O)[C@H](CCCc1ccccc1)[C@H](C)N(O)C=O)C(C)(C)C` [GI254023X]: in test [2] (read-out: IC50 soluble ADAM9, biochemical assays), the IC50 was 280 ± 110 nM. On ADAM9 (concentrations of up to 10 μM, Adam10/17−/− mEFs), the “effect on ADAM9-mediated shedding of EphB4-AP” value was “did not block”. Also, the “effect on ADAM9-dependent processing of EphB4-AP” value on ADAM9 (concentrations up to 5 μM) is reported as “did not block”. In addition, the “lowest concentration inhibiting shedding of the ADAM10 substrate betacellulin-AP” value on ADAM10 [4] amounted to 0.04 µM. Further, in the test with ADAM17, the “block of ADAM17 in cell-based assays” value is “not ADAM17”. Also, the “block of ADAM10 in cell-based assays” value with ADAM10 [3] (1 μM) is “blocks ADAM10”.
On to pervanadate, for which the “stimulation of ADAM9-dependent shedding of EphB4-AP” value at ADAM9 (Adam10/17−/− mEFs) is “not responsive”. In addition, the “effect on EphB4-AP shedding in the absence of active A9 (EA9 cells)” value in test [1] is “had no effect”.
On the same counts, the results for `C[C@H](CCC(=O)O)C[C@H](C)C[C@H](C)C(=O)/C=C(\O)[C@H](C)C[C@H](C)C/C=C/[C@@H](C)[C@@H](O)[C@@H](C)[C@@H](O)C[C@@H]1CC[C@@](C)([C@H]2CC[C@@](C)([C@@H](C)O)O2)O1` [ionomycin] are “not responsive” and “had no effect”.
In the case of GW280264X, on ADAM9 (increasing inhibition between 1 and 10 μM), the “lowest concentration effectively inhibiting ADAM9 activity” value amounted to 0.5 µM.
Turning to `CC(C)C[C@H](CC(=O)NO)C(=O)N[C@H](C(=O)N[C@@H](C)C(=O)NCCN)C(C)(C)C` [TAPI-2], the Ki in test [2] (biochemical assays) was 17 nM. Moreover, at ADAM9 (Adam10/17−/− mEFs, 2 hours), the “dose dependence of inhibition of ADAM9-dependent release of EphB4-AP” value (“dose dependence of inhibition … of EphB4-AP” for short) was “dose-dependent manner”.
As to `CNC(=O)[C@H](Cc1ccccc1)NC(=O)[C@H](CC(C)C)[C@H](CSc1cccs1)C(=O)NO` [Batimastat/BB94, Batimastat], the IC50 at ADAM9 was 50 nM; with ADAM10 [3], around 200 nM.
For `CNC(=O)[C@H](Cc1c[nH]c2ccccc12)NC(=O)[C@@H](CC(=O)NO)CC(C)C` [GM6001], the IC50 is 5930 nM in the test on ADAM12 and 720 nM on ADAM9. For the same molecule, the “dose dependence of inhibition … of EphB4-AP” value at ADAM9 (Adam10/17−/− mEFs, 2 hours) is “dose-dependent manner”.
For `CNC(=O)[C@@H](NC(=O)[C@H](CC(C)C)[C@H](O)C(=O)NO)C(C)(C)C` [Marimastat], the Ki in test [2] (biochemical assays) was 274 nM. The molecule further returned an IC50 against ADAM9 of 130 nM. The “dose dependence of inhibition … of EphB4-AP” value at ADAM9 (Adam10/17−/− mEFs, 2 hours) is listed as “dose-dependent manner”.

B1: TIMP-3: tissue inhibitor of metalloproteinases 3 (protein, UniProt P35625 24-211, looked up)
Metalloproteinase inhibitor 3: CTCSPSHPQDAFCNSDIVIRAKVVGKKLVKEGPFGTLVYTIKQMKMYRGFTKMPHVQYIHTEASESLCGLKLEVNKYQYLLTGRVYDGKMYTGLCNFVERWDQLTLSQRKGLNYRYHLGCNCKIKSCYYLPCFVTSKNECLWTDMLSNFGYPGYQSKHYACIRQKGGYCSWYRGWAPPDKSIINATDP
For B1, the “inhibition of recombinantly expressed ADAM9” value in test [2] was “not inhibited”. Also, the “reduction of the activity of ADAM9” value in the test with ADAM9 (10 nM) is reported as 40-50%; in the test with ADAM9 (20 nM) it was 75%. Moreover, the “effect on ADAM9-dependent EphB4-AP shedding” value in the test with ADAM9 (10 nM, Adam10/17−/− mEFs, 2 hours) was “inhibited ADAM9 partially; also recorded: partially blocked”; in the test with ADAM9 (20 nM, Adam10/17−/− mEFs, 2 hours) it was “strongly”. The IC50 in the test on ADAM15 is around 20 nM; in the test with ADAM10 [3] it was below 1 nM.

Source of the values: article PMC8606101 (The Biochemical journal, 2017).
